How the values were obtained:
HEK293 [1] = test: Cytotoxicity against HEK293 cells expressing UGT1A3 assessed as decrease in cell viability by measuring intracellular ATP content at 1 mM by CellTiter-Glo luminescent assay; assay type: ADME, cell-based; conditions: human, hek293, 1000 µM; TDE = time-dependent effect
Summary of the method: (§1)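 UGT1A3 or UGT1A4 stable HEK293 cells, 2 x 10^4 cells/well in 0.1 mL DMEM with 0.5% FBS, drug for 6, 12 or 24 h. Viability from intracellular ATP via CellTiter-Glo luminescence, expressed as percent of control cells. Mean ± SD of triplicates.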

Hepatocyte [2] = test: Cellular uptake in human hepatocytes at 1 mM measured at 6 hrs by LC-MS/MS analysis in absence of acyl glucuronidation inhibitor (-)-borneol; assay type: ADME, cell-based; conditions: 1000 µM
Summary of the method: (§2)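 Cryopreserved pooled human hepatocytes on collagen-coated wells, 2 × 10^5 cells/well in HCM medium with 0.5% FBS, preincubated 30 min with or without 1 mM (-)-borneol, then drug for 6 h; DMSO ≤0.2% final. Parent drug in cell fraction measured by LC-MS/MS after methanol/acetic acid extraction. Mean ± SD of triplicates.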

HEK293 [3] = test: Genotoxicity in HEK293 cells expressing UGT1A3 assessed as DNA strand breaks at 1 mM after 24 hrs by comet assay; assay type: toxicity, cell-based; conditions: human, hek293, 24 h, 1000 µM
Summary of the method: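 Alkaline comet assay: HEK/UGT1A3 cells seeded 24 h before, treated 24 h in DMEM with 0.5% FBS (vehicle 0.1% DMSO; MMS 0.1 mM positive control). Cells embedded in LMP agarose, lysed 1 h at 4°C at pH 10, unwound 30 min in NaOH/EDTA, electrophoresed 300 mA 20 min, ethidium-stained; tail moment scored on 150-180 comets over >3 experiments, median (IQR).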

HEK293 [4] = test: Cytotoxicity against HEK293 cells expressing UGT assessed as LDH leakage at 1 mM after 6 to 24 hrs by spectrophotometric analysis relative to total cell LDH level; assay type: ADME, cell-based; conditions: human, hek293, 1000 µM
Summary of the method: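 Stable UGT-expressing or mock HEK293 lines in DMEM with 0.5% FBS, 2 x 10^4 cells/well, drug for 6, 12 or 24 h. LDH released into medium read at 490 nm (690 nm reference); percentage calculated against maximum release from control cells lysed with 1% Triton X-100.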

HEK293 [5] = test: Cytotoxicity against HEK293 cells expressing UGT1A3 assessed as decrease in cell viability at 1 mM by MTT assay; assay type: ADME, cell-based; conditions: human, hek293, 1000 µM; TDE = time-dependent effect
HEK293 [6] = test: Cytotoxicity against mock transfected HEK293 cells assessed as decrease in cell viability by measuring intracellular ATP content at 1 mM by CellTiter-Glo luminescent assay; assay type: cell-based; conditions: human, hek293, 1000 µM; TDE = time-dependent effect
Summary of the method: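 Mock-transfected HEK293 cells seeded at 2 x 10^4 cells/well in DMEM with 0.5% FBS, drug added at once and incubated 6, 12 or 24 h. Viability read either by WST-8 (CCK-8) formazan absorbance at 450 nm or by intracellular ATP luminescence (CellTiter-Glo), as percent of control cells; mean ± SD of triplicates. Final DMSO ≤0.1%.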

HEK293 [7] = test: Cytotoxicity against mock transfected HEK293 cells assessed as decrease in cell viability at 1 mM by MTT assay; assay type: cell-based; conditions: human, hek293, 1000 µM; TDE = time-dependent effect
Hepatocyte [8] = test: Cytotoxicity against human hepatocytes assessed as decrease in cell viability at 1 mM measured at 6 hrs […] in presence of acyl glucuronidation inhibitor (-)-borneol; assay type: cell-based; conditions: 1000 µM
Hepatocyte [9] = test: Cellular uptake in human hepatocytes at 1 mM measured at 6 hrs by LC-MS/MS analysis in presence of acyl glucuronidation inhibitor (-)-borneol; assay type: ADME, cell-based; conditions: 1000 µM; summary of the method: as §2
HEK293 [10] = test: Cytotoxicity against HEK293 cells expressing UGT1A4 assessed as decrease in cell viability by measuring intracellular ATP content at 1 mM by CellTiter-Glo luminescent assay; assay type: ADME, cell-based; conditions: human, hek293, 1000 µM; TDE = time-dependent effect; summary of the method: as §1
[11] = biological target: T1, UDP-glucuronosyltransferase 1A3 (Homo sapiens, UniProt P35503); test: Activity of human UGT1A3 expressed in HEK293 cells assessed as enzyme-mediated ibuprofen acyl-beta-D-glucuronide formation at 1 mM measured at 24 hrs by LC-MS/MS analysis; assay type: ADME, cell-based; conditions: hek293, 24 h, 1000 µM
T1 sequence (P35503 whole entry): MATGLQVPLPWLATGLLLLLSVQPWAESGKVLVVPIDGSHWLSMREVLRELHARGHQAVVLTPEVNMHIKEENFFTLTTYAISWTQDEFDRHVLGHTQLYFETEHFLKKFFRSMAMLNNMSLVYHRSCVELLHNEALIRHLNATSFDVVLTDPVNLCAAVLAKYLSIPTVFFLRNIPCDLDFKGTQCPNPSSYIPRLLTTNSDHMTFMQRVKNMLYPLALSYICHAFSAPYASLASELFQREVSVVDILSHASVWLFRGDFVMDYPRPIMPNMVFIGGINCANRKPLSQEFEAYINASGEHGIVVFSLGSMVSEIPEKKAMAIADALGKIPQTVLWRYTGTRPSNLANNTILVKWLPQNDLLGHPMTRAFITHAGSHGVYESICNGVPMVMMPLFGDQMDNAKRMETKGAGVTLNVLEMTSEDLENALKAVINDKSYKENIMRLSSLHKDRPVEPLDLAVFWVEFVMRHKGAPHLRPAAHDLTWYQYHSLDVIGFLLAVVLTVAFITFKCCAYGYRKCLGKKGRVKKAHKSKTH
Summary of the method: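 HEK293 stably expressing human UGT1A3 (G418-selected), 2 x 10^5 cells/well in 1 mL DMEM with 0.5% FBS, exposed immediately to drug for 6, 12 or 24 h; DMSO ≤0.1% final. Cells and medium separated by centrifugation, cell fraction resuspended in PBS; aliquots mixed 1:1 with methanol/acetic acid (100:1), spun, supernatant analysed by LC-MS/MS. Triplicate determinations, mean ± SD.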

HEK293 [12] = test: Cytotoxicity against HEK293 cells expressing UGT1A4 assessed as decrease in cell viability at 1 mM by MTT assay; assay type: ADME, cell-based; conditions: human, hek293, 1000 µM; TDE = time-dependent effect
Hepatocyte [13] = test: Cytotoxicity against human hepatocytes assessed as decrease in cell viability by measuring intracellular ATP content at 1 mM measured at 6 hrs by CellTiter-Glo luminescent assay in absence of acyl glucuronidation inhibitor (-)-borneol; assay type: cell-based; conditions: 1000 µM
Summary of the method: (§3)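 Human hepatocytes (pooled, cryopreserved), 2 × 10^4 cells/well on collagen in HCM with 0.5% FBS and 10 nM estradiol; 30-min preincubation ± 1 mM (-)-borneol, then drug 6 h. Intracellular ATP measured by CellTiter-Glo luminescence, percent of control cells. Triplicates, mean ± SD.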

[14] = biological target: T2, UDP-glucuronosyltransferase 1A4 (Homo sapiens, UniProt P22310); test: Activity of human UGT1A4 expressed in HEK293 cells assessed as enzyme-mediated ibuprofen acyl-beta-D-glucuronide formation at 1 mM measured at 24 hrs by LC-MS/MS analysis; assay type: ADME, cell-based; conditions: hek293, 24 h, 1000 µM
T2 sequence (P22310 whole entry): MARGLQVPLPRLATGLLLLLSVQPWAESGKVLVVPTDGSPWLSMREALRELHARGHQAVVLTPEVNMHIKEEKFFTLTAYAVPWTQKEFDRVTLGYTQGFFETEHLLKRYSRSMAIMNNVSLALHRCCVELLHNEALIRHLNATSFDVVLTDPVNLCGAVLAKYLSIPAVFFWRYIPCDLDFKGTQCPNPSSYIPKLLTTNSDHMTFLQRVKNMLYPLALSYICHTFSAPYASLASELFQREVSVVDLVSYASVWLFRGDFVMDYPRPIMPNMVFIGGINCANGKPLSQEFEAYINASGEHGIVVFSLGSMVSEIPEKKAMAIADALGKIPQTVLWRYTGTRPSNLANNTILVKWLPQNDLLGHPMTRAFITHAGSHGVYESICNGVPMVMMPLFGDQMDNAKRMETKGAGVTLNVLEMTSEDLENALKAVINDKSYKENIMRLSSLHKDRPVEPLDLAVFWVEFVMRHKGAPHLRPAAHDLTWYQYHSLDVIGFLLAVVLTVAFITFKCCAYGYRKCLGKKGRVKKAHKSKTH
Summary of the method: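 HEK293 stably expressing human UGT1A4, 2 x 10^5 cells/well in DMEM with 0.5% FBS, drug exposure 6–24 h, DMSO ≤0.1% final. Acyl glucuronide in cell fraction and medium measured by LC-MS/MS after methanol/acetic acid (100:1) precipitation and centrifugation. Triplicate determinations.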

HEK293 [15] = test: Cytotoxicity against HEK293 cells expressing UGT assessed as decrease in cell viability at 1 mM measured up to 72 hrs by MTT assay; assay type: ADME, cell-based; conditions: human, hek293, 72 h, 1000 µM
Summary of the method: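 Mock and UGT1A3/UGT1A4 stable HEK293 cells given drug for up to 72 h; viability measured by WST-8-based MTT assay.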

Hepatocyte [16] = test: Cytotoxicity against human hepatocytes assessed as decrease in cell viability by measuring intracellular ATP content at 1 mM measured at 6 hrs by CellTiter-Glo luminescent assay in presence of acyl glucuronidation inhibitor (-)-borneol; assay type: cell-based; conditions: 1000 µM; summary of the method: as §3

- Drug uptake (Hepatocyte [2]): Active
- Drug uptake (Hepatocyte [9]): Active
- Drug metabolism [11]: metabolite_detected
- Drug metabolism [14]: metabolite_not_detected
Compound: CC(C)Cc1ccc(C(C)C(=O)O)cc1 (stereo unspecified) [IBUPROFEN]
- Activity (HEK293 [1]): tde
- Activity (HEK293 [3]): Non-toxic
- Activity (HEK293 [4]): < 5.4%
- Activity (HEK293 [5]): tde
- Activity (HEK293 [6]): tde
- Activity (HEK293 [7]): tde
- Activity (Hepatocyte [8]): Toxic
- Activity (HEK293 [10]): tde
- Activity (HEK293 [12]): tde
- Activity (Hepatocyte [13]): Toxic
- Activity (HEK293 [15]): Non-toxic
- Activity (Hepatocyte [16]): Toxic
